SENP1 FRET inh – inhibitors of human SENP1 SUMO protease catalytic domain; Q9P0U3; 360,000 compounds, 0.21% hits; recombinant SENP1 catalytic domain, CyPet-SUMO1-YPet FRET cleavage; AID 624204; inhibition, % at 10 µM;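 active = inhibition at least 30% at 10 µM, raw YFP signal under a set limit, fluorescence ratio 0.5 to 1.5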;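 note: 0% = enzyme with DMSO and 100% = no enzyme wells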
Target sequence (Q9P0U3 419-644 limits assumed): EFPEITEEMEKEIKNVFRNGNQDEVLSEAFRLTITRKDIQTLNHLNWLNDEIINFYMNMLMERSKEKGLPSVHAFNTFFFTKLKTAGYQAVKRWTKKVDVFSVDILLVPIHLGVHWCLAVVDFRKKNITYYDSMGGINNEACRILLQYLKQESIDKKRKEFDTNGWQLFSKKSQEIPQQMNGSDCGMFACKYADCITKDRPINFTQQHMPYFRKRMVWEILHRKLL
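Test system: recombinant human SENP1 catalytic domain, His6-tagged / Medium: pH 8 Tris buffer with EDTA, NaCl, BME, BSA, NP40, catalase / Also added: SUMO1 FRET substrate flanked by Cypet and Ypet, 25 nM / Times: 50 min reaction at room temperature / Signal: FRET, CFP and YFP emission / Control set: no-enzyme low control and enzyme-plus-DMSO high control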
NR3A LBD binder – NR3A (human) ligand-binding domain modulation; 340,000 compounds, 2.5% hits; Tm shift relative to glycine control, % at 25 µM; NR3A LBD differential scanning fluorimetry, Tm shift; 0% = protein alone, 100% = glycine-bound protein;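 active = melting temperature shift of at least 10% of the positive control shift, at one fixed dose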
EBI2 antag – antagonists of human EBI2 receptor. P32249. EBI2 beta-arrestin recruitment, luminescence, 7a,25-OHC stimulated. inhibition, % at 5 µM. 360,000 compounds, 0.81% hits; in the data active = inhibition above about 38%;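 note: enzyme fragment complementation signal reports receptor beta-arrestin coupling in cells; 0% = agonist plus DMSO wells and 100% = wells without agonist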
Target sequence (P32249 whole entry, looked up, the tested form may be a part): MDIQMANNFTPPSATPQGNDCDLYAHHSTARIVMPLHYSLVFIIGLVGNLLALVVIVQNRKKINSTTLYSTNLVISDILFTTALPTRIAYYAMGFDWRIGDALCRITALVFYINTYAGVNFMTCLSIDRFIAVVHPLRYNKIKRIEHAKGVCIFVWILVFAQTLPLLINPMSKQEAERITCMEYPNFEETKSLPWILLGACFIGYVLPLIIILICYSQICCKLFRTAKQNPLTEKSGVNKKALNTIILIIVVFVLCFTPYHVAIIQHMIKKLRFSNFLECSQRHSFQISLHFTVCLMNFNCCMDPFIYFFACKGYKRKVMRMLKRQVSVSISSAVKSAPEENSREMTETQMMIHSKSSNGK
MPTP inh – blocks calcium-induced mitochondrial swelling; isolated mouse mitochondria, Ca2+ swelling absorbance, 30 min; inhibition, % at 10 µM; 360,000 compounds, 1.4% hits; AID 602449;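 active = inhibition of 50% or more, scaled per plate between neutral and stimulator controls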;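 note: 0% = DMSO wells given calcium and 100% = 1 mM EGTA wells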
Numbers without * were called inactive; x = no result given. Sampled rows, rich in hits. Any-hit rate of the full collection: about 4.4%.

SMILES	SENP1 FRET inh	NR3A LBD binder	EBI2 antag	MPTP inh
COc1ccc(Cl)cc1NC(=S)NCCc1ccc(F)cc1	-1	7	-1	7
Cc1ccc(C)c2c3c([nH]c12)-c1nonc1CC3	5	-5	7	1
O=c1cc(CSc2nc3ccccc3c(=O)[nH]2)c2ccc(O)cc2o1	-94	29*	-33	4
COc1ccc(/C=N/Nc2snc(SC)c2C#N)cc1OC	-1	6	6	6
O=C(Cn1c(=O)oc2ccccc21)Nc1nc(-c2ccc(Br)cc2)cs1	2	15*	-3	17
Cc1ccc(C2=NOC(=O)/C2=C\c2ccc(C)o2)cc1	-39	13*	26	6
N=C(N)c1ccc(N=Nc2c(O)ccc3c2[nH]c2ccccc23)cc1	5	29*	2	5
O=C(NC(Cc1ccccc1)C(=O)O)/C(=C/c1cccc([N+](=O)[O-])c1)NC(=O)c1ccco1 (stereo not drawn)	-37	2	-7	1
O=C(CNS(=O)(=O)c1cccc(Cl)c1)Nc1ccc(-c2nc3ccccc3s2)cc1	-28	23*	-3	37
N#C/C(=C\c1c(Oc2ccc(Cl)cc2)nc2ccccn2c1=O)C(=O)NC1CCS(=O)(=O)C1 (stereo not drawn)	-27	0	-5	-2
Cc1cccc(C(=O)Nc2ccc(C(=O)/C=C/c3cccnc3)cc2)c1	0	24*	33	1
Cc1ccc(CNC(=O)C2CCC(=O)N(CCc3ccc(Cl)cc3)C2)cc1 (stereo not drawn)	1	2	49*	0
COc1ccccc1CNC(=O)c1cc(C(=O)CC(C)C)c[nH]1	0	0	3	0
COc1ccc(-c2nc(CCl)cs2)cc1OC	1	1	3	0
O=C(/C=C/c1ccccc1)Nc1cccnc1	4	30*	13	-1
O=C(N/N=C/c1ccc(Cl)c([N+](=O)[O-])c1)c1ccc2nc[nH]c2c1	-3	13*	-30	-1
Cc1onc(-c2ccccc2Cl)c1C(=O)OCC(=O)c1ccc2c(c1)OCCO2	-1	12*	13	2
CCOC(=O)Cc1cnc(NC(=O)CSc2nc(N)cc(N)n2)s1	-2	1	-14	15
C=CCn1c(Cc2cccs2)nnc1SCC(=O)c1ccc2ccccc2c1	-1	16*	20	1
COCCN(C(=O)c1cccc(N2C(=O)CCC2=O)c1)c1nc(-c2ccc([N+](=O)[O-])cc2)cs1	4	-2	26	0
Nn1c(SCC(=O)NCC2CCCO2)nnc1-c1ccc(OC(F)F)cc1 (stereo not drawn)	3	-1	1	-1
S=c1[nH]nc(-c2ccccn2)n1/N=C/c1ccccc1	-1	-1	-2	7
CC(C)=CCc1c(O)cc2c(=O)c3ccc(O)cc3oc2c1O	2	25*	-3	3
O=[N+]([O-])c1cccc(S(=O)(=O)Nc2ccc(-c3ccc(N4CCOCC4)nn3)cc2)c1	3	3	-6	0
Cc1ccc(C=NNc2ccc([N+](=O)[O-])cn2)cc1	-32	-5	-4	3
SMILES	SENP1 FRET inh	NR3A LBD binder	EBI2 antag	MPTP inh
Cc1noc(C)c1COC(=O)c1cnc(Cl)c(Cl)c1	1	0	-1	0
CN(CC(=O)Nc1ccc(F)cc1)C(=O)COC(=O)/C=C/c1cccs1	3	-2	-6	1
O=C(N/N=C/c1ccc(C(F)(F)F)cc1)c1ccc(O)cc1	0	12*	6	-1
O=C(Nc1ccc(Cn2cccn2)cc1)c1ccc(COc2ccccc2Br)cc1	2	30*	4	-2
COc1cccc(NC(=O)C(NCC(C)(C)CN(C)C)c2ccccc2)c1 (stereo not drawn)	-3	2	4	-1
Cc1cc(Nc2ccccc2)n(C(=O)c2ccccc2)n1	6	18*	5	0
CCC(=O)Nc1ccc(/C(C)=N\NC(=O)c2ccc(OC)cc2)cc1	3	19*	-7	-1
COc1ccc(C(=O)N/N=C(/C)c2cccc(NC(=O)C(F)(F)F)c2)cc1	3	10*	-17	10
CCOC(=O)c1cnn(-c2ccc([N+](=O)[O-])cc2)c1N	1	0	-8	2
O=C(Nc1ccc(S(=O)(=O)N2CCOCC2)cc1)c1ccc(Cl)c([N+](=O)[O-])c1	3	35*	8	2
Cc1cnc(C(=O)OCC(=O)c2ccc(F)c(F)c2)cn1	-1	1	5	0
N#CCCn1cc(/C=C2\NC(=S)N(c3ccccc3)C2=O)c(-c2ccc(-c3ccccc3)cc2)n1	-124	22*	28	3
O=C(NNc1nccc(C(F)(F)F)n1)Nc1cccc(Cl)c1	3	1	-10	0
COc1ccc(CNC(=O)CSC(=S)N2CCCC2)cc1	1	0	0	1
Cc1ccc(NC(=O)N2CCCCC2)cc1[N+](=O)[O-]	2	-10	8	3
COc1ccc(NC(=O)c2[nH]c(C)c(C(C)=O)c2C)cc1Cl	1	-11	-2	0
COc1ccc(CN2C[C@@H](CO)O[C@@H](n3cnc4c(N5CCN(c6ccccc6)CC5)ncnc43)C2)cc1	2	x	1	0
O=S(=O)(N/N=C\c1cn(-c2ccccc2)nc1-c1ccccc1)c1ccccc1	1	20*	-2	6
Cc1ccc(S(=O)(=O)N2CC(O)CC2C(=O)OCC(=O)c2ccccc2Cl)cc1C (stereo not drawn)	0	25*	-1	11
O=C(O)c1c(C(=O)O)c(-c2ccc(Br)cc2)n2c1CSC2	0	14*	-3	4
COc1cccc(-c2nc3nc(C)cc(C)n3c2NCc2ccccc2)c1	-5	x	3	0
CCCCn1c(NC(=O)CC)c(C#N)c2nc3ccccc3nc21	-99	0	-8	0
CC(OC(=O)c1ccc(NC(=O)CC#N)cc1)C(=O)Nc1nc(-c2ccccc2)cs1 (stereo not drawn)	-18	21*	21	0
Cc1nonc1NC(=O)CSc1nnc(-c2ccoc2C)n1C	4	20*	-3	0
CCOc1ccc(NC(=O)Nc2ccc3c(c2)N(C)C(=O)CS3)cc1	3	18*	2	2
SMILES	SENP1 FRET inh	NR3A LBD binder	EBI2 antag	MPTP inh
O=C1C(=O)c2cccnc2-c2ncccc21	29*	x	-120	-1
O=C(CN1C(=O)NC2(CCCCCC2)C1=O)NCCc1ccccc1	-2	3	-8	0
Cc1ccc(NS(=O)(=O)c2ccc(Br)cc2)nc1	1	0	1	0
O=C(CN(C1CC1)S(=O)(=O)c1ccc(S(=O)(=O)NC2CCCCC2)cc1)Nc1ccccc1	1	-1	10	1
O=C(N/N=C/c1ccc(Sc2nc3ccccc3[nH]2)o1)c1ccncc1	2	1	-17	26
COc1ccccc1-n1cc(-c2ccc(Br)cc2)[nH]c1=S	2	-1	1	1
O=C(NCCc1ccncc1)Nc1ccc(Cl)c(Cl)c1	0	18*	-5	24

High-throughput results from PubChem.
